Measurements gathered from unrelated publications.
Compare with care: the assays were run in different laboratories.
EGFR: Epidermal growth factor receptor (EGFR, Homo sapiens, UniProt P00533)

O=C(N/N=C/c1cccn1CCCN1CCCCC1)Nc1cc2c(Nc3ccc(F)c(Cl)c3)ncnc2cc1O[C@H]1CCOC1  IC50 (EGFR; enzyme activity; inhibitor): 0.8 nM
C=C(Cl)C(=O)Nc1cc(Nc2nc(N3CCc4sccc4C3)c3sccc3n2)c(OC)cc1N(C)CCN(C)C  IC50 (EGFR; enzyme activity; inhibitor; ELISA): 996 nM
CCN(CC)C/C=N/NC(=O)Nc1cc2c(Nc3ccc(F)c(Cl)c3)ncnc2cc1O[C@H]1CCOC1  IC50 (EGFR; enzyme activity; inhibitor): 0.4 nM
C=CC(=O)Nc1cc(Nc2nccc(-c3cn(C4CC4)c4ccccc34)n2)c(OC)cc1N(C)CCN(C)C  IC50 (Epidermal growth factor receptor (EGFR, Homo sapiens, UniProt P00533, G719S); enzyme activity; inhibitor; TR-FRET): 82.8 nM
COc1cc2ncnc(Nc3ccc(O)cc3)c2cc1OC  Kd (EGFR; binding): 26 nM
CC#CC(=O)N1CC[C@@H](n2cc(-c3ccc(Oc4c(F)cccc4F)cc3)c3c(N)n[nH]c(=O)c32)C1  Kd (EGFR; binding; competition with immobilised ligand): 270 nM
C=C(Cl)C(=O)Nc1cc(Nc2nc(Nc3cnn(C)c3)c3sccc3n2)c(OC)cc1N(C)CCN(C)C  IC50 (Epidermal growth factor receptor (EGFR, Homo sapiens, UniProt P00533, C797S/L858R/T790M); enzyme activity; inhibitor; ELISA): > 1000 nM
COc1cc2ncc(-c3ccccc3)nc2cc1OC  Kd (EGFR; binding): > 10000 nM
